ChEMBL document CHEMBL3758120, “Synthesis and Mechanism Studies of 1,3-Benzoazolyl Substituted Pyrrolo[2,3-b]pyrazine Derivatives as Nonintercalative Topoisomerase II Catalytic Inhibitors” (J Med Chem, 2016)
Activity calls are given as the source filed them. The rule behind the calls is not given here.

How the values were obtained:
[1] = target: DNA topoisomerase 2-alpha (Homo sapiens, UniProt P11388); assay: Inhibition of purified human topoisomerase 2-mediated relaxation of supercoiled pBR322 DNA at 50 uM incubated for 30 mins by agarose gel electrophoresis
Sequence of DNA topoisomerase 2-alpha (P11388 whole entry): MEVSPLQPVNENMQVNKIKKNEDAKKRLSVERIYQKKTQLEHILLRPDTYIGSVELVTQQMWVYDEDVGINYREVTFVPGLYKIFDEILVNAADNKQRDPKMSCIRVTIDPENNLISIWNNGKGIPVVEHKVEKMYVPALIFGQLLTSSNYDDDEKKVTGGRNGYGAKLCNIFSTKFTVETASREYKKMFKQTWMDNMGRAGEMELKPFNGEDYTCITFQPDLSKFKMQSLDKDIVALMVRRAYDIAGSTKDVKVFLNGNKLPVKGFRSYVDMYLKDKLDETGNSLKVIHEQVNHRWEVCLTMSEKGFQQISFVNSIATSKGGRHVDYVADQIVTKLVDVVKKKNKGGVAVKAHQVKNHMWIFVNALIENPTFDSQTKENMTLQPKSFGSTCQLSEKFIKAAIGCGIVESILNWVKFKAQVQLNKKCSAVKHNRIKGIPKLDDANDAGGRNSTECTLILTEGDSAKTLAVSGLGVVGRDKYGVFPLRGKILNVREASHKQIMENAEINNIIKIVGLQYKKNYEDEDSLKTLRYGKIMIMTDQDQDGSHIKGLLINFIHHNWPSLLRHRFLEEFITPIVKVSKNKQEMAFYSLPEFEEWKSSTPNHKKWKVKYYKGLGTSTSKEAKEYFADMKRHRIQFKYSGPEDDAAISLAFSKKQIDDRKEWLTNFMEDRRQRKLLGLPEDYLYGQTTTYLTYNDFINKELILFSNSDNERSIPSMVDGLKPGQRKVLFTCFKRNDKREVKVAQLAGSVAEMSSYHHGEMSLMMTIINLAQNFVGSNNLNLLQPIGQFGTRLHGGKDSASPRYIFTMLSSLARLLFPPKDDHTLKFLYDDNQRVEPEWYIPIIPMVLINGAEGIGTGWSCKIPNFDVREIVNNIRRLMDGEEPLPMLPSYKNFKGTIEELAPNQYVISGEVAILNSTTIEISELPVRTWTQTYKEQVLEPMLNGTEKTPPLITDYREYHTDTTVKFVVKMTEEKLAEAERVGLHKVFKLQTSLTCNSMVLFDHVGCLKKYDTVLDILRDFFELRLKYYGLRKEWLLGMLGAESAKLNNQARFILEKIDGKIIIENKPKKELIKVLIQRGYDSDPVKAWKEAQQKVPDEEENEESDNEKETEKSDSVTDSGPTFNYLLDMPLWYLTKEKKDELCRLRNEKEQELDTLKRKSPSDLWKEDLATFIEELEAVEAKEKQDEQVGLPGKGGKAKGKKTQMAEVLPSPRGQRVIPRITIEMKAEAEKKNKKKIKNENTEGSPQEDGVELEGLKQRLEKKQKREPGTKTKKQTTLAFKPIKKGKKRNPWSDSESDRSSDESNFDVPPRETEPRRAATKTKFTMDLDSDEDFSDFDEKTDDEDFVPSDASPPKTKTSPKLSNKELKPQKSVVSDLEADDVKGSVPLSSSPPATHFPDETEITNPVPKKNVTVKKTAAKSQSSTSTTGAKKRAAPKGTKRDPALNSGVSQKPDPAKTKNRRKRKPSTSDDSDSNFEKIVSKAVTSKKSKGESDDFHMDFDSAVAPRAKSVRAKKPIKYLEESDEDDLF
Outline: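 Reactions contained 0.2 μg supercoiled pBR322 in 50 mM Tris-HCl pH 8.0, 150 mM NaCl, 10 mM MgCl2, 0.5 mM DTT, 30 μg/ml BSA, normally 2 mM ATP (1, 2 or 4 mM in ATP-competition runs). Started with 1 U human Topo II, 30 min at 37 °C, stopped with sarcosyl buffer, run on 1% agarose 1.5 h at 75 V, gel-stained and imaged under UV.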

[2] = target: T1, DNA topoisomerase 1 (Homo sapiens) (UniProt P11387); assay: Inhibition of recombinant human topoisomerase 1-mediated relaxation of supercoiled pBR322 DNA at 50 uM incubated for 30 mins by agarose gel electrophoresis
T1 sequence (whole entry): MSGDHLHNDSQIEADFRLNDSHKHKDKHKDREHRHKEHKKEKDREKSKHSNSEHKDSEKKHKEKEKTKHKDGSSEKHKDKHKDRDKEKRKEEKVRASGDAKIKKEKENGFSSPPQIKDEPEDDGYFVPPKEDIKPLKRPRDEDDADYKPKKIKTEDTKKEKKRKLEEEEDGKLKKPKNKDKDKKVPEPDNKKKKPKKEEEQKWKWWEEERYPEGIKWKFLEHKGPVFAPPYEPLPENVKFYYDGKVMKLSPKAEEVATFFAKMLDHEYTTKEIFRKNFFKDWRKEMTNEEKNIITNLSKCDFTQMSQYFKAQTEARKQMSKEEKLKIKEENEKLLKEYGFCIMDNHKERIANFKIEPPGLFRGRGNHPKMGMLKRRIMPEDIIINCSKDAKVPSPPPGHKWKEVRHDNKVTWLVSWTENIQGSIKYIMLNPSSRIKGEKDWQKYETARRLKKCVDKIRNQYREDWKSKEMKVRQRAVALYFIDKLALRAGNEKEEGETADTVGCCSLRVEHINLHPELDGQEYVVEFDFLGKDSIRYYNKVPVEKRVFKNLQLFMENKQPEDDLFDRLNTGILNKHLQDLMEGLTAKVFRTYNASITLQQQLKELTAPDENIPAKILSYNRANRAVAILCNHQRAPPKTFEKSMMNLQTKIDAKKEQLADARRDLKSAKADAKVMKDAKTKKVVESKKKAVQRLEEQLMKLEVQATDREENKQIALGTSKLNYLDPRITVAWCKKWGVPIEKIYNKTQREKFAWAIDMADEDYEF
Outline: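 Supercoiled pBR322 relaxed by Topo I with compound, incubated 30 min at 37 °C, stopped with 1% SDS dye, run on 1% agarose 1 h at 90 V in TAE, stained and imaged under UV; camptothecin as reference.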

HeLa = assay: Antiproliferative activity against human HeLa cells after 48 hrs by MTT assay; format: functional, cell-based
Outline: (§1)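 Cells seeded at 5000 per well and left overnight, then exposed to increasing concentrations (0-50 μM) for 48 h. […] HL-60/MX2 is a mitoxantrone-selected HL-60 derivative with reduced Topo IIα/β.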

[3] = Antiproliferative activity against human MDA-MB-201 cells after 48 hrs by MTT assay; format: functional, cell-based; outline: as §1
A549 = assay: Antiproliferative activity against human A549 cells after 48 hrs by MTT assay; format: functional, cell-based; settings: A549, 48 h; outline: as §1
K562 = assay: Antiproliferative activity against human K562 cells after 48 hrs by MTT assay; format: functional, cell-based; settings: K562, 48 h; outline: as §1
Raji = assay: Antiproliferative activity against human Raji cells after 48 hrs by MTT assay; format: functional, cell-based; outline: as §1
[4] = Antiproliferative activity against human HL60 cells after 48 hrs by MTT assay; format: functional, cell-based; settings: HL-60, 48 h; outline: as §1
[5] = Antiproliferative activity against human HL60/MX2 cells after 48 hrs by MTT assay; format: functional, cell-based; settings: HL60/MX2, 48 h; outline: as §1
HEK293 = assay: Cytotoxicity against HEK293 cells after 48 hrs by MTT assay; format: cell-based; settings: Homo sapiens, HEK293, 48 h
HL-60 = assay: Resistance index, ratio of IC50 for human HL60/MX2 cells to IC50 for HL60 cells; format: functional
Outline: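 Resistance index calculated as MTT-derived IC50 (48 h exposure, 0-50 μM, A570 readout) in HL-60/MX2 divided by IC50 in parental HL-60.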

Compound | inhibition [1] | inhibition [2] | IC50 (HeLa) | IC50 (A549) | IC50 (K562) | IC50 (Raji) | IC50 [3] | IC50 [4] | IC50 [5] | IC50 (HEK293) | Ratio IC50 (HL-60)
N#Cc1nc2c(-c3nc4ccccc4[nH]3)c(N)n(CCCN3CCOCC3)c2nc1C#N | inactive | inactive | > 50 µM | > 50 µM | 7.72 µM | 14.4 µM | > 50 µM | > 50 µM | 5.57 µM | > 50 µM | 
CN(C)CCCn1c(N)c(-c2nc3cc(Cl)ccc3[nH]2)c2nc(C#N)c(C#N)nc21 | Active |  | 16.5 µM | > 50 µM | 10.7 µM | 3.11 µM | 28.1 µM | 2.93 µM | 5.31 µM | 11.7 µM | 1.8
CCN(CC)CCn1c(N)c(-c2nc3ccccc3n2C)c2nc(C#N)c(C#N)nc21 | inactive |  | > 50 µM | > 50 µM | > 50 µM | 2.08 µM | > 50 µM | 8.8 µM | 3.25 µM | 25.4 µM | 0.4
CN(C)CCCCn1c(N)c(C#N)c2nc(C#N)c(C#N)nc21 | inactive |  | > 50 µM |  |  |  |  | 12.9 µM |  |  | 
CCN(CC)CCCCn1c(N)c(-c2nc3cc(Cl)ccc3[nH]2)c2nc(C#N)c(C#N)nc21 | Active |  | 3.64 µM | 2.27 µM | 1.27 µM | 0.72 µM | 2.84 µM | 0.82 µM | 1.77 µM | 3.86 µM | 2.2
Cn1c(N)c(-c2nc3ccccc3[nH]2)c2nc(C#N)c(C#N)nc21 | inactive | inactive | > 50 µM | > 50 µM | > 50 µM | > 50 µM | > 50 µM | > 50 µM | > 50 µM | > 50 µM | 
N#Cc1nc2c(-c3nc4ccccc4[nH]3)c(N)n(CCN3CCOCC3)c2nc1C#N | inactive | inactive | > 50 µM | > 50 µM | > 50 µM | 2.88 µM | > 50 µM | 9.04 µM | > 50 µM | 22.3 µM | 
CCN(CC)CCn1c(N)c(-c2nc3cc(Cl)ccc3[nH]2)c2nc(C#N)c(C#N)nc21 | inactive |  | > 50 µM | > 50 µM | > 50 µM | 31.5 µM | > 50 µM | > 50 µM | 9.29 µM | > 50 µM | 
CN(C)CCn1c(N)c(-c2nc3cc(Cl)ccc3[nH]2)c2nc(C#N)c(C#N)nc21 | inactive |  | > 50 µM | > 50 µM | 11.3 µM | 11.8 µM | > 50 µM | > 50 µM | > 50 µM | > 50 µM | 
CN(C)CCn1c(N)c(-c2nc3ccccc3n2C)c2nc(C#N)c(C#N)nc21 | inactive |  | > 50 µM | > 50 µM | > 50 µM | 46.5 µM | > 50 µM | > 50 µM | 4.68 µM | > 50 µM | 
CN(C)CCCCn1c(N)c(-c2nc3cc(Cl)ccc3[nH]2)c2nc(C#N)c(C#N)nc21 | Active |  | 3.12 µM | 12.1 µM | 1.93 µM | 0.95 µM | 3.28 µM | 1.48 µM | 0.58 µM | 4.73 µM | 0.4
CN(C)CCn1c(N)c(-c2nc3ccccc3s2)c2nc(C#N)c(C#N)nc21 | inactive | inactive | > 50 µM | > 50 µM | 8 µM | 1.96 µM | > 50 µM | 1.67 µM | > 50 µM | 11.8 µM | 
N#Cc1nc2c(-c3nc4ccccc4[nH]3)c(N)n(CCN3CCCC3)c2nc1C#N | inactive | inactive | > 50 µM | > 50 µM | 6.48 µM | > 50 µM | > 50 µM | 4.76 µM | > 50 µM | 18.3 µM | 
N#Cc1nc2c(-c3nc4ccccc4o3)c(N)n(CCCN3CCCCC3)c2nc1C#N | inactive |  | 12.2 µM | 8.67 µM | > 50 µM | 3.19 µM | 32.2 µM | 3.82 µM | 5.45 µM | 19.2 µM | 1.4
CCN(CC)CCCn1c(N)c(-c2nc3cc(Cl)ccc3[nH]2)c2nc(C#N)c(C#N)nc21 | Active |  | 24.4 µM | > 50 µM | 4.83 µM | 1.62 µM | 23.2 µM | 3.47 µM | 2.46 µM | 8.42 µM | 0.7
CN(C)CCCCCn1c(N)c(-c2nc3ccccc3[nH]2)c2nc(C#N)c(C#N)nc21 |  |  | 10.8 µM |  |  |  |  | 3.42 µM |  |  | 

Further lines, with some results ahead:

inhibition [1] | inhibition [2] | IC50 (HeLa) | IC50 (A549) | IC50 (K562) | IC50 (Raji) | Compound | IC50 [3] | IC50 [4] | IC50 [5] | IC50 (HEK293) | Ratio IC50 (HL-60)
inactive | inactive | > 50 µM | 1.97 µM | > 50 µM | > 50 µM | CCCn1c(N)c(-c2nc3ccccc3[nH]2)c2nc(C#N)c(C#N)nc21 | > 50 µM | 45.2 µM | > 50 µM | > 50 µM | 
inactive | inactive | > 50 µM | > 50 µM | > 50 µM | 2.78 µM | COc1ccc(CCn2c(N)c(-c3nc4ccccc4[nH]3)c3nc(C#N)c(C#N)nc32)cc1 | > 50 µM | > 50 µM | > 50 µM | > 50 µM | 
inactive | inactive | > 50 µM | > 50 µM | > 50 µM | > 50 µM | N#Cc1nc2c(-c3nc4ccccc4[nH]3)c(N)n(CCc3cc4ccccc4[nH]3)c2nc1C#N | > 50 µM | > 50 µM | > 50 µM | > 50 µM | 
 |  | 26.3 µM |  |  |  | N#Cc1nc2c(-c3nc4ccccc4[nH]3)c(N)n(CCCNc3ccccc3)c2nc1C#N |  | 6.92 µM |  |  | 
inactive |  | > 50 µM | > 50 µM | > 50 µM | 15.4 µM | N#Cc1nc2c(-c3nc4ccccc4[nH]3)c(N)n(CCc3ccccc3)c2nc1C#N | > 50 µM | > 50 µM | > 50 µM | > 50 µM | 
inactive | inactive | > 50 µM | > 50 µM | > 50 µM | 5.52 µM | N#Cc1nc2c(-c3nc4ccccc4[nH]3)c(N)n(CCO)c2nc1C#N | > 50 µM | > 50 µM | > 50 µM | > 50 µM | 
inactive | inactive | > 50 µM | > 50 µM | > 50 µM | > 50 µM | N#Cc1nc2c(-c3nc4ccccc4[nH]3)c(N)n(CCCO)c2nc1C#N | > 50 µM | > 50 µM | > 50 µM | > 50 µM | 
inactive | inactive | > 50 µM | > 50 µM | > 50 µM | > 50 µM | CCn1c(N)c(-c2nc3ccccc3[nH]2)c2nc(C#N)c(C#N)nc21 | > 50 µM | > 50 µM | > 50 µM | > 50 µM | 
